Laboratory results from ChEMBL document CHEMBL3112473, “Synthesis of a novel series of thiazole-based histone acetyltransferase inhibitors” (Bioorg Med Chem, 2014).
The source made the active and inactive calls. The rule behind the calls is not given here.

Columns and labels:
[1] = test system: Saccharomyces cerevisiae; experiment: Reduction of wild type Saccharomyces cerevisiae growth at 1 mM after 48 hrs; format: functional, organism-based
Procedure, shortened: (§1)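 Spot assay on S. cerevisiae. Wild type (S288c or BY4742) and isogenic HAT deletion strains were used: gcn5Δ, elp3Δ and sas2Δ in S288c; gcn5Δ and rtt109Δ in BY4742. Growth was scored against wild type after 48 h at 28 °C.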

[2] = test system: Saccharomyces cerevisiae; experiment: Reduction of growth of Saccharomyces cerevisiae harboring gcn5delta mutant at 1 mM after 48 hrs; format: functional, organism-based; procedure, shortened: as §1
[3] = biological target: Histone acetyltransferase p300 (Homo sapiens) (UniProt Q09472); experiment: Inhibition of human recombinant histone acetyltransferase p300 assessed as acetylation of histone H3 at 0.6 mM
Procedure, shortened: (§2)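 Fluorescent in vitro HAT kit assay. Human recombinant HAT catalytic domains (Gcn5, p300, PCAF) were incubated with acetyl-CoA and histone H3 substrate, with inhibitor at 0.15, 0.3 and 0.6 mM. Anacardic acid at 15 µM served as reference. Residual activity measured relative to untreated control. Each reaction run three times, standard errors given.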

[4] = test system: U-87MG ATCC; experiment: Inhibition of histone acetyltransferase in human U87 cells assessed as AcH3 and H3AcK18 level after 72 hrs by Western blotting; format: cell-based
Procedure, shortened: (§3)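 HeLa, U87 and BE-SK-N-BE(2) cells incubated with compound at 50 or 100 µM for 48 or 72 h. Total lysates in 2× Laemmli buffer, boiled 10 min, run on 15% SDS-PAGE and blotted. Probed for acetyl-H3 and H3K18ac, with GAPDH as constitutive control.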

[5] = Cytotoxicity against human U87 cells assessed as cell viability at 50 to 100 uM after 48 to 72 hrs by trypan blue exclusion assay; format: cell-based; conditions: u-87mg atcc
Procedure, shortened: (§4)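 Trypan blue exclusion on HeLa, U87 glioblastoma and BE-SK-N-BE(2) neuroblastoma cells. Compound added at final 50 and 100 µM and incubated 48 or 72 h at 37 °C, then cells collected and counted. About 1.5 × 10⁵ cells counted per point. Viability given as mean percentage of viable/dead cells relative to untreated controls.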

[6] = test system: Saccharomyces cerevisiae; experiment: Reduction of growth of Saccharomyces cerevisiae harboring gcn5delta mutant at 0.2 mM after 48 hrs; format: functional, organism-based; procedure, shortened: as §1
[7] = test system: Saccharomyces cerevisiae; experiment: Growth inhibition of Saccharomyces cerevisiae S288c harboring gcn5delta mutant after 48 hrs; format: functional, organism-based; procedure, shortened: as §1
[8] = Cytotoxicity against human BE-SK-N-BE(2) cells assessed as cell viability at 100 uM after 48 to 72 hrs by trypan blue exclusion assay; format: cell-based; conditions: read-out: Activity; procedure, shortened: as §4
[9] = biological target: T1, Histone acetyltransferase SAS2 (Saccharomyces cerevisiae (strain ATCC 204508 / S288c) (Baker's yeast)) (UniProt P40963); experiment: Inhibition of Saccharomyces cerevisiae S288c histone acetyltransferase assessed as acetylation of histone H4 at 0.6 to 0.8 mM by Western blotting
T1 sequence (whole entry): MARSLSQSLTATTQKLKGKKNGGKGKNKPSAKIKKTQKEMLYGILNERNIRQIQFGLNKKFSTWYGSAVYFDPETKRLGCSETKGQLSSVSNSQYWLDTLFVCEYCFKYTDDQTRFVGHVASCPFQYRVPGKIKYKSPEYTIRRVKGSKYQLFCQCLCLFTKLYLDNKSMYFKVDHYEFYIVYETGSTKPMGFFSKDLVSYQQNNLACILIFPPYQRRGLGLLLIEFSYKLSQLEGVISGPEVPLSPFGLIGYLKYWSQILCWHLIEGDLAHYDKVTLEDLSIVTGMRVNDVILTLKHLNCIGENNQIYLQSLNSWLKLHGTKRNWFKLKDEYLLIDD
Procedure, shortened: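 S288c wild-type yeast grown at 28 °C in YPD with 1% DMSO, plus compound at 0.6 or 0.8 mM. Total protein extracts boiled in Laemmli buffer, run on 15% SDS-PAGE and blotted. Probed for pan-acetylated H3 and H4, with unmodified H3 and ADA2 as loading standards. Acetylation normalized to ADA2. Triplicate experiments, SD reported.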

[10] = biological target: Histone acetyltransferase KAT2B (Homo sapiens) (UniProt Q92831); experiment: Inhibition of human recombinant histone acetyltransferase PCAF assessed as acetylation of histone H3 at 0.15 to 0.6 mM; procedure, shortened: as §2
[11] = test system: Saccharomyces cerevisiae; experiment: Growth inhibition of Saccharomyces cerevisiae S288c harboring gcn5delta mutant at 0.2 mM after 48 hrs; format: functional, organism-based; procedure, shortened: as §1
[12] = biological target: Histone acetyltransferase GCN5 (Saccharomyces cerevisiae) (UniProt Q03330); experiment: Inhibition of Saccharomyces cerevisiae S288c histone acetyltransferase assessed as acetylation of histone H3 at 0.6 to 0.8 mM by Western blotting
[13] = test system: U-87MG ATCC; experiment: Inhibition of histone acetyltransferase in human U87 cells assessed as AcH3 and H3AcK18 level after 48 to 72 hrs by Western blotting; format: cell-based; procedure, shortened: as §3
[14] = test system: Saccharomyces cerevisiae; experiment: Growth inhibition of Saccharomyces cerevisiae BY4742 harboring gcn5delta mutant at 0.2 mM after 48 hrs; format: functional, organism-based; procedure, shortened: as §1
[15] = species on record: Homo sapiens; experiment: Inhibition of histone acetyltransferase in human BE-SK-N-BE(2) cells assessed as AcH3 and H3AcK18 level after 72 hrs by Western blotting; format: cell-based; procedure, shortened: as §3
[16] = test system: Saccharomyces cerevisiae; experiment: Reduction of wild type Saccharomyces cerevisiae growth at 0.2 mM after 48 hrs; format: functional, organism-based; procedure, shortened: as §1
[17] = test system: HeLa; experiment: Inhibition of histone acetyltransferase in human HeLa cells assessed as AcH3 and H3AcK18 level after 72 hrs by Western blotting; format: cell-based; procedure, shortened: as §3
[18] = test system: HeLa; experiment: Cytotoxicity against human HeLa cells assessed as cell viability at 50 to 100 uM after 48 to 72 hrs by trypan blue exclusion assay; format: cell-based; procedure, shortened: as §4
[19] = test system: HeLa; experiment: Inhibition of histone acetyltransferase in human HeLa cells assessed as AcH3 and H3AcK18 level after 48 to 72 hrs by Western blotting; format: cell-based; procedure, shortened: as §3
[20] = species on record: Homo sapiens; experiment: Inhibition of histone acetyltransferase in human BE-SK-N-BE(2) cells assessed as AcH3 and H3AcK18 level after 48 to 72 hrs by Western blotting; format: cell-based; procedure, shortened: as §3
[21] = test system: Saccharomyces cerevisiae; experiment: Growth inhibition of Saccharomyces cerevisiae BY4742 harboring gcn5delta mutant after 48 hrs; format: functional, organism-based; procedure, shortened: as §1
[22] = test system: Saccharomyces cerevisiae; experiment: Growth inhibition of Saccharomyces cerevisiae BY4742 harboring gcn5delta mutant at 0.5 mM after 48 hrs; format: functional, organism-based; procedure, shortened: as §1
[23] = test system: Saccharomyces cerevisiae; experiment: Growth inhibition of Saccharomyces cerevisiae S288c harboring gcn5delta mutant at 0.5 mM after 48 hrs; format: functional, organism-based; procedure, shortened: as §1
[24] = test system: Saccharomyces cerevisiae; experiment: Growth inhibition of Saccharomyces cerevisiae S288c harboring elp3delta mutant at 0.5 mM after 48 hrs; format: functional, organism-based; procedure, shortened: as §1
[25] = test system: Saccharomyces cerevisiae; experiment: Growth inhibition of Saccharomyces cerevisiae S288c harboring sas2delta mutant at 0.5 mM after 48 hrs; format: functional, organism-based; procedure, shortened: as §1
[26] = test system: Saccharomyces cerevisiae; experiment: Reduction of wild type Saccharomyces cerevisiae growth at 0.5 mM after 48 hrs; format: functional, organism-based; procedure, shortened: as §1
[27] = test system: Saccharomyces cerevisiae; experiment: Growth inhibition of Saccharomyces cerevisiae BY4742 harboring rtt109delta mutant at 0.5 mM after 48 hrs; format: functional, organism-based; procedure, shortened: as §1
[28] = test system: Saccharomyces cerevisiae; experiment: Reduction of growth of Saccharomyces cerevisiae harboring gcn5delta mutant at 0.5 mM after 48 hrs; format: functional, organism-based; procedure, shortened: as §1
[29] = test system: Saccharomyces cerevisiae; experiment: Growth inhibition of Saccharomyces cerevisiae S288c harboring sas2delta mutant at 0.75 mM after 48 hrs; format: functional, organism-based; procedure, shortened: as §1
[30] = test system: Saccharomyces cerevisiae; experiment: Growth inhibition of Saccharomyces cerevisiae BY4742 harboring rtt109delta mutant at 0.75 mM after 48 hrs; format: functional, organism-based; procedure, shortened: as §1
[31] = test system: Saccharomyces cerevisiae; experiment: Growth inhibition of Saccharomyces cerevisiae S288c harboring gcn5delta mutant at 0.75 mM after 48 hrs; format: functional, organism-based; procedure, shortened: as §1
[32] = test system: Saccharomyces cerevisiae; experiment: Growth inhibition of Saccharomyces cerevisiae BY4742 harboring gcn5delta mutant at 0.75 mM after 48 hrs; format: functional, organism-based; procedure, shortened: as §1
[33] = test system: Saccharomyces cerevisiae; experiment: Growth inhibition of Saccharomyces cerevisiae S288c harboring elp3delta mutant at 0.75 mM after 48 hrs; format: functional, organism-based; procedure, shortened: as §1

Histone acetyltransferase p300 (Homo sapiens), sequence (Q09472 whole entry, the tested form may be a part): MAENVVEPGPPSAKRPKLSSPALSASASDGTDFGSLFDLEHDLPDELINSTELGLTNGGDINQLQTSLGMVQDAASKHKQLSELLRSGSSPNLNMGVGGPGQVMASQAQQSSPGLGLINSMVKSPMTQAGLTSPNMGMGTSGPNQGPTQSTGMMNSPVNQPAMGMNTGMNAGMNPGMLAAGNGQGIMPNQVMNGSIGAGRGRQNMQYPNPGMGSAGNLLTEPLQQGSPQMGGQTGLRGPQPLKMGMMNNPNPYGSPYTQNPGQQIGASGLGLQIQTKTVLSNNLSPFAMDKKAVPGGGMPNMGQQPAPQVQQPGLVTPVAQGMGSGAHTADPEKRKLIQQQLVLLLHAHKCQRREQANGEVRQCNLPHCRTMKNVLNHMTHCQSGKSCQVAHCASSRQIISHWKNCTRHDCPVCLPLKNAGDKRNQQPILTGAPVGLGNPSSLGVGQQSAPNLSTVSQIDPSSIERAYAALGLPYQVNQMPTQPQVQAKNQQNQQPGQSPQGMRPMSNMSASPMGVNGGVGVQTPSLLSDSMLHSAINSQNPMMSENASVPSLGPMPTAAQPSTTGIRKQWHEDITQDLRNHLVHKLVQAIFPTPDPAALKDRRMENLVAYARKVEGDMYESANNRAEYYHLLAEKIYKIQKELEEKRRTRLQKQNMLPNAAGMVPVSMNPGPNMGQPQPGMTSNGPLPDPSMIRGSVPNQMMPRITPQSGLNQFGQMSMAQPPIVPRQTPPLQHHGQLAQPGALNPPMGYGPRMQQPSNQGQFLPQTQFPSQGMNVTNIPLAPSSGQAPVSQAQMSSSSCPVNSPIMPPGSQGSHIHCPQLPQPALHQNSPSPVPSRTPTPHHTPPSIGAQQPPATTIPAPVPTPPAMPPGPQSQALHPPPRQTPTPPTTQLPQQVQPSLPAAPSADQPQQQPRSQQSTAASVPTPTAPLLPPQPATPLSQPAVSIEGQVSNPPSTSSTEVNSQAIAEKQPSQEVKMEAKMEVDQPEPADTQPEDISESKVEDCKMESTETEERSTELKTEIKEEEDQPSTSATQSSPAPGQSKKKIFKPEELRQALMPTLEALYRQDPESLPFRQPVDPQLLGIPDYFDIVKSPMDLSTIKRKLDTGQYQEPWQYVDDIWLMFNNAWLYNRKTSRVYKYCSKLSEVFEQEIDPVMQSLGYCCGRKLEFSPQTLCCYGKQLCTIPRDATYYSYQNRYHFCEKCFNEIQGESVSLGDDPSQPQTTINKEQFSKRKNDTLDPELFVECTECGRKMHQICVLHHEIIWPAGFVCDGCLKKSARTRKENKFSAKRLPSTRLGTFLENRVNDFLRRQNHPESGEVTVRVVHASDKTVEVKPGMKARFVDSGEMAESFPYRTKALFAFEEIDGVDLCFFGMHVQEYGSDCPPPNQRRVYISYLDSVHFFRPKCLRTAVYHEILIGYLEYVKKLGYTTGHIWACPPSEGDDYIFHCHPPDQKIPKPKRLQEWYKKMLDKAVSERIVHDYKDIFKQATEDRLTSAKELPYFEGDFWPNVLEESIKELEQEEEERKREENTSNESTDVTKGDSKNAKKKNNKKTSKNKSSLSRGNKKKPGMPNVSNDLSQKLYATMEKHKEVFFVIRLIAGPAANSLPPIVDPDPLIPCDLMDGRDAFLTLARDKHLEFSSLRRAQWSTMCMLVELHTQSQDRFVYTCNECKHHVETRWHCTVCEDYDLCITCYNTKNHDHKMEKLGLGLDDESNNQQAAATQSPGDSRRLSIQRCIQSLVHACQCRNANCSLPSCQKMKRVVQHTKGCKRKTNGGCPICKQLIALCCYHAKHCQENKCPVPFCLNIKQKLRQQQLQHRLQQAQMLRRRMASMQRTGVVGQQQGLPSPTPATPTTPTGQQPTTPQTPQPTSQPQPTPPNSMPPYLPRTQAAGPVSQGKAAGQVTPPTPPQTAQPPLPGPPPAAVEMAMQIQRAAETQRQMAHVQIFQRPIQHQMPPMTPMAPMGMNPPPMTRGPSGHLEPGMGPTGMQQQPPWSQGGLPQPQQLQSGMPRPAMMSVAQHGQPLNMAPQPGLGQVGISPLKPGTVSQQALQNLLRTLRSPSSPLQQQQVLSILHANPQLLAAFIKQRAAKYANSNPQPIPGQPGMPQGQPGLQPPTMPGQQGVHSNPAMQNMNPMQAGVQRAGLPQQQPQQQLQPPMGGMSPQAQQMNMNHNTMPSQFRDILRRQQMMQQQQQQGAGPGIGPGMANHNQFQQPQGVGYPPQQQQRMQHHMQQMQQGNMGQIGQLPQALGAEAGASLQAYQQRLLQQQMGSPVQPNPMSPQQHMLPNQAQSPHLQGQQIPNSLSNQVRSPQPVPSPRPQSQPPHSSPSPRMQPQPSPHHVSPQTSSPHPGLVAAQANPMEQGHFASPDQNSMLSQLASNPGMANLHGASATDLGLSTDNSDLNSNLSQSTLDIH
Histone acetyltransferase GCN5 (Saccharomyces cerevisiae), sequence (Q03330 whole entry, looked up): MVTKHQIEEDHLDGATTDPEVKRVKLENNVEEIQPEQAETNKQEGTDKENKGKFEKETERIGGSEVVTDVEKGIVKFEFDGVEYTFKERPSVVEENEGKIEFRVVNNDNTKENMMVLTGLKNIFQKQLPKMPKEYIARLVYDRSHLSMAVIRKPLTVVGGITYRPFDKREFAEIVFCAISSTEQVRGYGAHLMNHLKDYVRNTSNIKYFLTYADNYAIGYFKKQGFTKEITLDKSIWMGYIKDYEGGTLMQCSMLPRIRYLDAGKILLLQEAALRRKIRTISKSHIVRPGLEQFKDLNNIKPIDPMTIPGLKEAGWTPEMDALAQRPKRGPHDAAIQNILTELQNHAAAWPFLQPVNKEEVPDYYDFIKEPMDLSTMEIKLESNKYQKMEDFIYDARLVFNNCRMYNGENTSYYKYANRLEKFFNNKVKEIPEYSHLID
Histone acetyltransferase KAT2B (Homo sapiens), sequence (Q92831 whole entry, looked up): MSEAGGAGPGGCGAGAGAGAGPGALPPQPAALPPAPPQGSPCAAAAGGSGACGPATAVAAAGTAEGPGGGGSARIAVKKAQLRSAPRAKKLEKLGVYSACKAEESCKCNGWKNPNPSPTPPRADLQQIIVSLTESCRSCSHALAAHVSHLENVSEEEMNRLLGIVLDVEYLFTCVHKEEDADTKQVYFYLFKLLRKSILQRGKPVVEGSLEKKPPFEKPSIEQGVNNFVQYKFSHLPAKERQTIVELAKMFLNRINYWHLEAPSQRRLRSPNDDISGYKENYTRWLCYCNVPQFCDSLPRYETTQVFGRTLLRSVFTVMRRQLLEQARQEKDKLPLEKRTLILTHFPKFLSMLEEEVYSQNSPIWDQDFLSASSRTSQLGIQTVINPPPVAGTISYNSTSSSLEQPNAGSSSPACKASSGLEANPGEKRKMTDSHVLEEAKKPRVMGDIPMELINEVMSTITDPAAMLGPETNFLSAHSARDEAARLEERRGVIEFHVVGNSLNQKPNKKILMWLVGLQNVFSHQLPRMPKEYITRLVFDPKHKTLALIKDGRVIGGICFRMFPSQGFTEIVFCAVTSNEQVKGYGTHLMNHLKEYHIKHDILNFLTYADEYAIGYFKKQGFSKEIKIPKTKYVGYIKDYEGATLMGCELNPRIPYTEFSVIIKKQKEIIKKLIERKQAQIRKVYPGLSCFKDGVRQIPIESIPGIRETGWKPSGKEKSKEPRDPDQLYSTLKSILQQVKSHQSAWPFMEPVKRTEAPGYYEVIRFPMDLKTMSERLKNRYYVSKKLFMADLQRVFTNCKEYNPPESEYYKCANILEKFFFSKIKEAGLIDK

Question: For C/C(=N/Nc1nc(-c2ccc(Cl)cc2)cs1)c1ccccn1, which Activity [1] is on record?
Answer: Active

Question: And the Activity [2]?
Answer: Active

Question: For CC(C)=NNc1nc(-c2ccc(Cl)cc2)cs1, which inhibition [3] is on record?
Answer: Active

Question: And the inhibition [4]?
Answer: Active

Question: And the Activity [5]?
Answer: Non-toxic

Question: And the Activity [6]?
Answer: Active

Question: And the “growth inhibition (GI)” value [7]?
Answer: Dose-dependent effect

Question: And the viability at 100 µM [8]?
Answer: 30%

Question: And the inhibition [9]?
Answer: inactive

Question: What about the inhibition [10] of the same compound?
Answer: inactive

Question: What about the “growth inhibition (GI)” value [11] of the same compound?
Answer: Active

Question: And the inhibition [12]?
Answer: 50%

Question: What about the inhibition [13] of the same compound?
Answer: Dose-dependent effect

Question: And the “growth inhibition (GI)” value [14]?
Answer: Active

Question: And the inhibition [15]?
Answer: Active

Question: And the Activity [16]?
Answer: Active

Question: What about the inhibition [17] of the same compound?
Answer: Active

Question: And the Activity [18]?
Answer: Non-toxic

Question: And the inhibition [19]?
Answer: Dose-dependent effect

Question: What about the inhibition [20] of the same compound?
Answer: Dose-dependent effect

Question: What about the “growth inhibition (GI)” value [21] of the same compound?
Answer: Dose-dependent effect

Question: Which results are given for Clc1ccc(-c2csc(NN=C3CCCC3)n2)cc1?
Answer: growth inhibition (GI) [22]: Active; growth inhibition (GI) [23]: Active; growth inhibition (GI) [24]: inactive; growth inhibition (GI) [25]: inactive; Activity [26]: Active; growth inhibition (GI) [27]: inactive; Activity [28]: Active

Question: Which results are given for CCC(CC)=NNc1nc(-c2ccc(Cl)cc2)cs1?
Answer: Activity [6]: Active; growth inhibition (GI) [11]: Active; growth inhibition (GI) [14]: Active; Activity [16]: Active

Question: For CC/C(C)=N/Nc1nc(-c2ccc(Cl)cc2)cs1, which Activity [6] is on record?
Answer: Active

Question: What about the “growth inhibition (GI)” value [11] of the same compound?
Answer: Active

Question: What about the “growth inhibition (GI)” value [14] of the same compound?
Answer: Active

Question: And the Activity [16]?
Answer: Active

Question: For COc1cc(/C=C/C(=O)CC(=O)/C=C/c2ccc(O)c(OC)c2)ccc1O, which “growth inhibition (GI)” value [29] is on record?
Answer: inactive

Question: What about the “growth inhibition (GI)” value [30] of the same compound?
Answer: inactive

Question: And the “growth inhibition (GI)” value [31]?
Answer: Active

Question: What about the “growth inhibition (GI)” value [32] of the same compound?
Answer: Active

Question: And the “growth inhibition (GI)” value [33]?
Answer: inactive
